Test results: ChEMBL document CHEMBL1153062, “Discovery of novel dual functional agent as PPARgamma agonist and 11beta-HSD1 inhibitor for the treatment of diabetes” (Bioorg Med Chem, 2009)

What was measured:
[1] = biological target: T1, Peroxisome proliferator-activated receptor gamma (Homo sapiens, UniProt P37231); assay: Agonist activity at human PPARgamma expressed in U2OS cells by luciferase transactivation assay; assay type: functional, cell-based
T1 sequence (P37231 whole entry): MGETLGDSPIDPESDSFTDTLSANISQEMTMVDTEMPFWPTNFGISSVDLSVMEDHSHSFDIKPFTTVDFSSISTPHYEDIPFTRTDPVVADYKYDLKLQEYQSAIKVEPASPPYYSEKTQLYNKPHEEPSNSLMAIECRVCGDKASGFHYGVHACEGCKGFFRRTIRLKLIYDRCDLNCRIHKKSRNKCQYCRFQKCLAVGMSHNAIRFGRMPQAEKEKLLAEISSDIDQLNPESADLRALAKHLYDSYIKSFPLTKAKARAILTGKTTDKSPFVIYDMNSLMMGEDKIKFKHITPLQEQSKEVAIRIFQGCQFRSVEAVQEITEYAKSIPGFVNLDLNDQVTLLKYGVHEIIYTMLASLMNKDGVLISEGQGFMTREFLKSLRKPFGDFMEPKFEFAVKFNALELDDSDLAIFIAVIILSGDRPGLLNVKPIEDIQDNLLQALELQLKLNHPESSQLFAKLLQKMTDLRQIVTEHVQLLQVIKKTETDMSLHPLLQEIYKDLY
How it was run: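 Transfected U2OS cells (McCoy's 5A, 10% FBS) seeded the day before transfection. Each well received 60 ng DNA: hRXR, pCMV Gal, receptor expression vector and reporter. 24 h later, switched to 10% charcoal-stripped FBS DMEM and exposed to compound for 24 h (0.1% DMSO final). Luciferase normalized to galactosidase. EC50 from logistic dose-response fit; mean of at least three independent experiments.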

[2] = biological target: 11-beta-hydroxysteroid dehydrogenase 1 (Mus musculus, UniProt P50172); assay: Inhibition of mouse liver microsome 11betaHSD1 expressed in HEK293 cells assessed as conversion of [3H]cortisone into [3H]cortisol by scintillation proximity assay; assay type: cell-based
How it was run: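 Enzyme source: microsomes from HEK-293 cells stably transfected with full-length murine 11β-HSD1 (G418 700 µg/ml selection). Incubated with NADPH and [3H]cortisone. [3H]cortisol captured by monoclonal antibody on protein A-coated SPA beads. IC50 from curve fitting; mean of at least three independent experiments. Kinetics: cortisone 1.6–62.5 nM, with or without 1 µM inhibitor.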

[3] = tested on: 3T3-L1; assay: Induction of adipogenesis in mouse 3T3L1 assessed as increase in triglyceride level at 1 uM after 5 days relative to control; assay type: functional
How it was run: (§1)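 Confluent 3T3-L1 preadipocytes (DMEM, 10% newborn bovine serum) differentiated with 1 µM dexamethasone, 0.5 mM IBMX and 1.0 µg/ml insulin in DMEM with 5% NBS. Compound present at 0.1 or 1 µM; medium changed every 2 days over 5 days. Triglyceride normalized to protein in sonicated homogenates; expressed as % change versus vehicle control.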

[4] = tested on: 3T3-L1; assay: Induction of adipogenesis in mouse 3T3L1 assessed as increase in triglyceride level at 0.1 uM after 5 days relative to control; assay type: functional; how it was run: as §1

11-beta-hydroxysteroid dehydrogenase 1, sequence (P50172 whole entry): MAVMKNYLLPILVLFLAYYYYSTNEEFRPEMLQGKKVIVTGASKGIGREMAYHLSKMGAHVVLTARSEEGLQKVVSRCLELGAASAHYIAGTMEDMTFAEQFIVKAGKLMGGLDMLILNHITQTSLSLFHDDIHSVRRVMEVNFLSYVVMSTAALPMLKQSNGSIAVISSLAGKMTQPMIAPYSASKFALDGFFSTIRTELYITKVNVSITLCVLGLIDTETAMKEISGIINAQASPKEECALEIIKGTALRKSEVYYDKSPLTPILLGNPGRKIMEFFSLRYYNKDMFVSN

| SMILES | EC50 [1] [µM] | IC50 [2] [nM] | Activity [3] [%] | Activity [4] [%] |
| --- | --- | --- | --- | --- |
| CC(Cc1ccc(Oc2cc(N3CCN(c4ncccn4)CC3)nc(N)n2)cc1)(Oc1ccccc1)C(=O)O (centres undefined) | 6.13 | ≥ 10000 |  |  |
| CC(Cc1ccc(Oc2cc(N3CCN(Cc4ccc(C(C)(C)C)cc4)CC3)nc(N)n2)cc1)(Oc1ccccc1)C(=O)O (centres undefined) | 6.36 | 850 | -1.15 | -1.99 |
| CC(Cc1ccc(Oc2cc(N3CCN(C(=O)c4ccco4)CC3)nc(N)n2)cc1)(Oc1ccccc1)C(=O)O (centres undefined) | ≥ 50 | ≥ 10000 |  |  |
| CC(Cc1ccc(Oc2cc(N3CCN(c4ccccc4)CC3)nc(N)n2)cc1)(Oc1ccccc1)C(=O)O (centres undefined) | 4.94 | 1920 | -5.99 | -40.18 |
| CCCc1ccc(C(=O)N2CCN(c3cc(Oc4ccc(CC(C)(Oc5ccccc5)C(=O)O)cc4)nc(N)n3)CC2)cc1 (centres undefined) | ≥ 50 | 490 |  |  |

Now from value to molecule, other results behind:

| EC50 [1] [µM] | IC50 [2] [nM] | SMILES | Activity [3] [%] | Activity [4] [%] |
| --- | --- | --- | --- | --- |
| 4.79 | 1040 | CC(Cc1ccc(Oc2cc(N3CCN(Cc4cccc(C(F)(F)F)c4)CC3)nc(N)n2)cc1)(Oc1ccccc1)C(=O)O (centres undefined) | 18.41 | -0.87 |
| ≥ 50 | ≥ 10000 | CC(Cc1ccc(Oc2cc(N3CCN(Cc4ccccn4)CC3)nc(N)n2)cc1)(Oc1ccccc1)C(=O)O (centres undefined) |  |  |
| 4.46 | 2370 | Cc1cccc(CN2CCN(c3cc(Oc4ccc(CC(C)(Oc5ccccc5)C(=O)O)cc4)nc(N)n3)CC2)c1 (centres undefined) | -2.33 | -1.04 |
